The text below walks through data of ChEMBL document CHEMBL3853286, “Screening and Biological Effects of Marine Pyrroloiminoquinone Alkaloids: Potential Inhibitors of the HIF-1α/p300 Interaction” (J Nat Prod, 2016).

The target in experiment [1] is T1, Hypoxia-inducible factor 1-alpha (Homo sapiens, UniProt Q16665). Put plainly: Inhibition of hypoxia-induced HIF1alpha transcriptional activity in human HCT116 cells at 0.1 to 10 uM measured after 18 hrs by hypoxia response element-driven dual luciferase reporter gene assay relative to hypoxia control. Particulars: HCT-116. It is filed as cell-based. The essentials:
(§1)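 HCT 116 cells seeded 50 000/well and cotransfected (Lipofectamine 2000) with 100 ng pGL4.42 HRE-firefly luciferase and 10 ng pRL-TK Renilla. After 24 h, treated in 0.1% FBS medium with compound (0.01−10 μM), chetomin (0.5 μM) or tirapazamine (25 μM). Incubated 18 h at 0.5% O2 or normoxia. HRE:TK ratio normalized to hypoxic DMSO control. Wilcoxon test with Hochberg correction.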
Background: Reporter assays use an easily measured gene product as a stand-in for the process of interest.
Target sequence in this assay (Q16665 whole entry, looked up): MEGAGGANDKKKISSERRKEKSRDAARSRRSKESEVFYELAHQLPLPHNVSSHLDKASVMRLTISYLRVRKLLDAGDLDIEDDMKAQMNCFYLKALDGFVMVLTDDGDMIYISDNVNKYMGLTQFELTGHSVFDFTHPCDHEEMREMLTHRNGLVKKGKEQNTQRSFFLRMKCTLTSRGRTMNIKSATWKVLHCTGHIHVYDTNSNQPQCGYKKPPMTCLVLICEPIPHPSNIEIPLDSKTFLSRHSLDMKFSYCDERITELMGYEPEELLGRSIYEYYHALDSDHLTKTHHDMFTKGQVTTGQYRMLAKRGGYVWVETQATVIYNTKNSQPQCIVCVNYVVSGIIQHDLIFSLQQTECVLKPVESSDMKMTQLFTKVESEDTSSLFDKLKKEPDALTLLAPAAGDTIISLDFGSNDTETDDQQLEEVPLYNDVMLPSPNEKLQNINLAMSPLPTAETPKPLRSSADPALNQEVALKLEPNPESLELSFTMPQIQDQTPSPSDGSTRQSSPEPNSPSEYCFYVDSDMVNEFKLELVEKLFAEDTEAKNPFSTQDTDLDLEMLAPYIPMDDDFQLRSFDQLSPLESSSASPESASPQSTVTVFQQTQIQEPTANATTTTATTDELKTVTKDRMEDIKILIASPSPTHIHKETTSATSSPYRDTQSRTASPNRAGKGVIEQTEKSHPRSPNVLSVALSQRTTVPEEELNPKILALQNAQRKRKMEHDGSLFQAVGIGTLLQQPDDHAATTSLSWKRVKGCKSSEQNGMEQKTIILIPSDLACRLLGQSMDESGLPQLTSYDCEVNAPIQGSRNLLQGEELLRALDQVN

A short description of experiment [2]: Cytotoxicity against human LNCAP cells measured after 18 hrs under hypoxic condition by CCK8 assay. It is filed as functional, cell-based. The gist of the method: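 LNCaP cells in phenol-free RPMI-1640 with 10% FBS, seeded 15 000 cells/well. After 24 h, exposed to compound (0.1−10 μM), tirapazamine or DMSO (0.5%, v/v) for 18 h at 1% O2. CCK-8 absorbance read at 450 nm after 2 h at 37 °C and normalized to DMSO controls to give percent viability. Quadruplicate wells, triplicate experiments.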

Experiment [3] concerns the target T1, Hypoxia-inducible factor 1-alpha. Nature of the experiment: Displacement of GST-tagged p300-CH1 domain (323 to 423 residues) from synthetic biotinylated HIF-1alpha C-TAD domain (786 to 826 residues) (unknown origin) measured after overnight incubation by fluorescence analysis. The gist of the method: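 Cell-free protein–protein displacement assay. The p300 CH1 domain is displaced from the HIF-1α C-TAD, which is immobilized on streptavidin-coated plates. IC50 values derived.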
Target sequence in this assay (Q16665 whole entry): as the sequence (Q16665 whole entry, looked up) above

Experiment [4] is described as follows: Cytotoxicity against human HCT116 cells measured after 18 hrs under hypoxic condition by CCK8 assay. The settings on record: HCT-116, 18 h. It is filed as functional, cell-based. The essentials:
(§2)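 HCT 116 cells in McCoy's 5A with 10% FBS, seeded 10 000 cells/well. After 24 h, treated with compound (0.05−50 μM), tirapazamine positive control or DMSO (0.5%, v/v). Incubated 18 h or 48 h at 0.5% O2, then CCK-8 for 2 h at 37 °C with absorbance at 450 nm. Percent viability relative to DMSO controls. Quadruplicate wells, triplicate experiments.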
In general terms: Formazan colour is commonly taken as a measure of viable cells.

A short description of experiment [5]: Cytotoxicity against human COLO205 cells measured after 48 hrs under hypoxic condition by CCK8 assay. It is filed as functional, cell-based. Particulars: COLO 205, 48 h. The gist of the method:
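COLO 205 cells in RPMI-1640 with 10% FBS, seeded 15 000 cells/well. After 24 h, treated with fresh medium holding compound (0.001−10 μM), tirapazamine positive control or DMSO (0.5%, v/v). Incubated 48 h at 0.5% O2, then CCK-8 added for 2 h at 37 °C and absorbance read at 450 nm. Viability normalized to DMSO controls. Quadruplicate wells, triplicate experiments.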

Experiment [6] addresses T1, Hypoxia-inducible factor 1-alpha. Nature of the experiment: Inhibition of hypoxia-induced HIF1alpha transcriptional activity in human LNCAP cells at 0.1 to 10 uM measured after 18 hrs by hypoxia response element-driven dual luciferase reporter gene assay relative to hypoxia control. It is filed as cell-based. The gist of the method:
(§3)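 LNCaP cells seeded 15 000/well and cotransfected (Lipofectamine 3000) with 10 ng pGL4.42 HRE-luciferase and 1 ng pRL-TK. After 24 h, treated in phenol-free RPMI-1640 with 0.1% charcoal-stripped FBS containing compound (0.1, 1, 10 μM). Incubated 18 h at 1% O2. Dual-luciferase HRE:TK ratio normalized to hypoxic DMSO control. Quadruplicate wells, triplicate experiments, Wilcoxon test with Hochberg correction.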
Target sequence in this assay (Q16665 whole entry, looked up): as above

Experiment [7] has the same target. Put plainly: Inhibition of hypoxia-induced HIF1alpha transcriptional activity in human HCT116 cells assessed as compound concentration causing inhibition of transcriptional activity measured after 18 hrs by hypoxia response element-driven dual luciferase reporter gene assay relative to hypoxia control. The settings on record: HCT-116. It is filed as cell-based. The essentials:
as §1
Target sequence in this assay (Q16665 whole entry, looked up): as above

Experiment [8] shares this target. Nature of the experiment: Inhibition of hypoxia-induced HIF1alpha transcriptional activity in human LNCAP cells assessed as compound concentration causing inhibition of transcriptional activity measured after 18 hrs by hypoxia response element-driven dual luciferase reporter gene assay relative to hypoxia control. It is filed as cell-based. The essentials:
as §3
Target sequence in this assay (Q16665 whole entry, looked up): as above

Experiment [9] is described as follows: Cytotoxicity against human HCT116 cells measured after 48 hrs under hypoxic condition by CCK8 assay. It is filed as functional, cell-based. The settings on record: HCT-116, 48 h. The gist of the method: as §2
Experiment [10] has as its target T1, Hypoxia-inducible factor 1-alpha. Nature of the experiment: Inhibition of HIF1alpha in human LNCAP cells assessed as hypoxia-induced VEGF secretion at 0.5 uM measured after 18 hrs under hypoxic conditions by ELISA. For orientation: In an ELISA, binding on a coated surface is turned into a signal by an enzyme label.
Target sequence in this assay (Q16665 whole entry, looked up): as above
Experiment [11] has the same target. Nature of the experiment: Inhibition of HIF1alpha in human LNCAP cells assessed as hypoxia-induced VEGF secretion at 0.25 to 1 uM measured after […] under hypoxic conditions by ELISA. It is filed as cell-based.
Target sequence in this assay (Q16665 whole entry, looked up): as above
For experiment [12] the target is unchanged. Nature of the experiment: Inhibition of HIF-1alpha in human PC3 cells assessed as decrease in ENO1 mRNA expression level. It is filed as cell-based. The settings on record: PC-3.
The target is the same in experiment [13]. Put plainly: Inhibition of HIF-1alpha in human PC3 cells assessed as decrease in VEGF mRNA expression level. It is filed as cell-based. Particulars: PC-3.
Experiment [14] has the same target. Put plainly: Inhibition of HIF-1alpha in human PC3 cells assessed as decrease in LDHA mRNA expression level. It is filed as cell-based. The settings on record: PC-3.
Experiment [15] shares this target. Nature of the experiment: Inhibition of hypoxia-induced HIF1alpha transcriptional activity in human HCT116 cells at 0.25 to 0.5 uM measured after 18 hrs by hypoxia response element-driven dual luciferase reporter gene assay relative to hypoxia control. It is filed as cell-based. The settings on record: HCT-116. The gist of the method: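 HCT 116 cells seeded 50 000/well and cotransfected with 100 ng pGL4.42 (4×HRE-firefly luciferase) and 10 ng pRL-TK Renilla using Lipofectamine 2000. After 24 h, cells treated in medium with 0.1% FBS, compound 0.01–10 μM. Incubated 18 h at 0.5% O2 or normoxia. HRE:TK signal divided by the mean of the DMSO hypoxic controls gives fold-induction. Quadruplicate wells, triplicate experiments.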

For experiment [16] the target is unchanged. Nature of the experiment: Inhibition of hypoxia-induced HIF1alpha transcriptional activity in human LNCAP cells at 0.25 to 0.5 uM measured after 18 hrs by hypoxia response element-driven dual luciferase reporter gene assay relative to hypoxia control. It is filed as cell-based.
Experiment [17] shares this target. Nature of the experiment: Inhibition of HIF-1alpha in human LNCAP cells assessed as decrease in VEGF secretion at 0.5 uM measured after 18 hrs under hypoxic conditions by ELISA. It is filed as cell-based. The essentials:
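LNCaP cells seeded 15 000/well in 96-well plates and incubated overnight at 37 °C. Medium then replaced with medium containing 0.1% charcoal-stripped FBS plus compound at 0.25, 0.5 or 1 μM, or DMSO control. Incubated 18 h at 1% O2. Supernatant diluted 2-fold and VEGF quantified by Quantikine ELISA. Values normalised per cell using CCK-8 viability. Triplicate experiments; exact Wilcoxon test with Hochberg correction.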

Active and inactive are the calls of the source. The calls are words filed in the database; no cut-off is given here.

The term IC50 denotes the midpoint of a concentration-inhibition curve. A lower IC50 goes with greater potency. For the compound `O=C1C2=C(C3=NCCc4c[nH]c1c43)[C@]1(C=C(Br)[C@H](O)C(Br)=C1)CCN2`, in experiment [1], the “inhibition (qualitative active call)” value is “Active”. The IC50 was above 10 µM in experiment [2], 35.2 µM in experiment [3], 8.6 µM in experiment [4] and 5.1 µM in experiment [5]. In [6], the “inhibition outcome (active/inactive)” value was “Active”. In addition, the figures for the Concentration causing inhibition in experiment [7] and in experiment [8] were 10 µM and 1 µM, respectively.
Regarding `Cn1c(C[C@H](N)C(=O)O)cnc1S[C@H]1[C@H]2C(=O)C=C3S[C@H]4C[C@]31C1=C(N4)C(=O)c3[nH]cc4c3C1=[N+]2CC4`, the “inhibition (qualitative active call)” value in [1] was “Active”. Also, the IC50 is above 10 µM in experiment [2]; 2.2 µM in [3]; above 10 µM in experiment [4]; above 50 µM in experiment [9]; above 10 µM in experiment [5]. The “inhibition outcome (active/inactive)” value in experiment [6] was “Active”. In addition, the figures for the Concentration causing inhibition in [7] and in [8] were 0.5 µM and 0.1 µM, respectively. In experiment [10], the inhibition entry is “Active”.
With `O=C1C(NC2Cc3cc(Br)c(O)cc3S2)=CC2=NCCc3c[nH]c1c32` (centres undefined) [MAKALUVAMINE F], the “inhibition (qualitative active call)” value in experiment [1] is “Active”. Further, the IC50 in experiment [2] is above 10 µM; in [3], 8.3 µM; in experiment [4], 7.2 µM; in experiment [5], above 10 µM. For the same compound, the “inhibition outcome (active/inactive)” value in experiment [6] was “Active”. Also, the figures for the Concentration causing inhibition in experiment [7] and in experiment [8] were 0.25 µM and 0.1 µM, respectively.
For the compound `O=C1C2=C3C4=[N+](CCc5c[nH]c1c54)[C@@H]1C(=O)C=C4S[C@@H](C[C@@]43[C@H]1O)N2`, the “inhibition (qualitative active call)” value in [1] is “Active”. The IC50 in experiment [2] was 8.3 µM; in experiment [3], 0.73 µM; in experiment [4], 6.2 µM; in [9], above 50 µM; in [5] it was 7.6 µM. Further, in experiment [6], the “inhibition outcome (active/inactive)” value was “Active”. For the same compound, the inhibition entry in experiment [11] is “Active”. In addition, the Concentration causing inhibition in experiment [7] came to 0.1 µM; in experiment [8], 1 µM.
`Nc1n[n+]([O-])c2ccccc2[n+]1[O-]` [TIRAPAZAMINE]: the IC50 in experiment [4] turned out to be 72.7 µM; in experiment [9], 11.9 µM; in [5] it was 47.7 µM.
Turning to `O=C1C=C(SSC2=CC(=O)C(Br)=C[C@]23CCNC2=C3C3=NCCc4c[nH]c(c43)C2=O)[C@]2(C=C1Br)CCNC1=C2C2=NCCc3c[nH]c(c32)C1=O`, the “inhibition (qualitative active call)” value in experiment [1] was “Active”. The IC50 was above 10 µM in [2], above 100 µM in [3], above 10 µM in experiment [4] and above 10 µM in experiment [5]. Also, the Concentration causing inhibition in experiment [7] came out at 0.1 µM.
For the compound `O=C1C=C2S[C@H]3C[C@]2(C=C1Br)C1=C(N3)C(=O)c2[nH]cc3c2C1=NCC3` [(+)-DISCORHABDIN B], the “inhibition (qualitative active call)” value in experiment [1] is “Active”. Also, the IC50 in [2] turned out to be 7 µM; in experiment [3] it was 3.7 µM; in [4] it was 3.1 µM; in [5], 1.8 µM. In addition, the “inhibition outcome (active/inactive)” value in experiment [6] is “Active”. Moreover, the figures for the Concentration causing inhibition in experiment [7] and in experiment [8] were 0.1 µM and 1 µM, respectively.
With `CN1C(=O)[C@]23CC4=CC=C[C@H](O)[C@H]4N2C(=O)[C@@]1(CO)SS3`, the inhibition entry in experiment [12], in experiment [13] and in [14] was “Active” each time.
Turning to `O=C1C=C(S[C@H]2[C@H]3C(=O)C=C4S[C@H]5C[C@]42C2=C(N5)C(=O)c4[nH]cc5c4C2=[N+]3CC5)[C@]2(C=C1Br)CCNC1=C2C2=NCCc3c[nH]c(c32)C1=O`, the “inhibition (qualitative active call)” value in [1] is “Active”. Besides, the IC50 in [2] is above 10 µM; in experiment [3] it was 2.4 µM; in [4], above 10 µM; in [9] it was 26.8 µM; in experiment [5] it was above 10 µM. Moreover, the “inhibition outcome (active/inactive)” value in experiment [6] is “Active”. The Concentration causing inhibition was found to be 0.1 µM in experiment [7] and 1 µM in [8].
Regarding `CN1C(=O)[C@@]2(CO)SS[C@@]1(Cc1cn([C@]34C[C@@]56SS[C@](CO)(C(=O)N5[C@H]3Nc3ccccc34)N(C)C6=O)c3ccccc13)C(=O)N2C`, the inhibition result in experiment [15], in experiment [16] and in experiment [17] was “Active” each time. This compound gave an IC50 in experiment [3] of 1.9 µM.
